Assay results from PMC8277681 (Molecular imaging and biology, 2021).

Biological target: mGluR2 (Rattus norvegicus, UniProt P31421)
Experiment: PET imaging of brain uptake and blocking in rats
Type: in vivo, Sprague Dawley rats
Conditions: blocker 4 mg/kg i.v. 10 min before [18F]8, 1–10 min time window
Method in brief: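 Male Sprague Dawley rats (275–400 g) under isoflurane/nitrous oxide (1.0–1.5% isoflurane), tail vein catheterized. Dynamic 60-min PET started at i.v. injection of the 18F radioligand (20–41 MBq). Unlabeled blocker in saline with 10% ethanol and 10% Tween 20 was given 4 mg/kg i.v. 10 min before the radioligand. Percent change in regional brain uptake versus baseline scans was taken at 1–10 min.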

mGluR2, sequence (P31421 19-872): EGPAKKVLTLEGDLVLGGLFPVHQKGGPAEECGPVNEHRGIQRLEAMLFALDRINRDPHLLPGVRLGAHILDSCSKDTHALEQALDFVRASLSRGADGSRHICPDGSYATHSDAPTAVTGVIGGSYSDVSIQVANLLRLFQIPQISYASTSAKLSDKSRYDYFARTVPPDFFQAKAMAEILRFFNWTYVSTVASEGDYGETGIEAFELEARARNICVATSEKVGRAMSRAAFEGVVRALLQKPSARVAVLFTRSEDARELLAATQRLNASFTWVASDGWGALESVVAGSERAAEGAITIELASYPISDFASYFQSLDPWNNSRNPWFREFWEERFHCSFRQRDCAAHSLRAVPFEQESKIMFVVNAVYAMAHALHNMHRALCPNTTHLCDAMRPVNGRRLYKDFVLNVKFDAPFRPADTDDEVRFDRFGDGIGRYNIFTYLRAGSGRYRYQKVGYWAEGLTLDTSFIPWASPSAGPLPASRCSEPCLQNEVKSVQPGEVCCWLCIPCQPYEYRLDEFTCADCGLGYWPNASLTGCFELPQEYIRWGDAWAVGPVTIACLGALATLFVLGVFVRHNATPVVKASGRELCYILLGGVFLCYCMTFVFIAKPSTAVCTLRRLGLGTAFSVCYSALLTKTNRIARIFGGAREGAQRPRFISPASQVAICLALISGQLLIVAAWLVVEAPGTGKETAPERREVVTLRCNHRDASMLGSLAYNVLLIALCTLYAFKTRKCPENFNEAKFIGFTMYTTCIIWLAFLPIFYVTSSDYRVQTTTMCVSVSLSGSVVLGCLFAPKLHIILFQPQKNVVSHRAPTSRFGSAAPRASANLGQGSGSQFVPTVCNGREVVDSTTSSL

decrease of [18F]8 uptake in cerebellum (blocking effect): 18.8%
SMILES: Fc1ccc(N2CCN(Cc3ccn4c(CC5CC5)nnc4c3C(F)(F)F)CC2)c(F)c1 [compound 8, 8-trifluoromethyl-3-cyclopropylmethyl-7-[(4-(2,4-difluorophenyl)-1-piperazinyl)methyl]-1,2,4-triazolo[4,3-a]pyridine]
